Measurements as given in ChEMBL document CHEMBL3526114, “Histone deacetylase inhibitors increase human arylamine N-acetyltransferase-1 expression in human tumor cells” (Drug Metab Dispos, 2011).

Legend:
HeLa [1] = experiment: Induction of NATb Sp1 site in human HeLa cells at 0.5 uM after 24 hrs by luciferase reporter gene assay; assay type: cell-based
[2] = molecular target: T1, NAT1 (arylamine N-acetyltransferase 1) (Homo sapiens, UniProt P18440); experiment: Increase in NAT1 enzyme activity in human HeLa cells at 0.5 uM using p-aminobenzoic acid substrate after 24 hrs by HPLC method relative to untreated control; assay type: ADME, cell-based; conditions: probe p-aminobenzoic acid, read-out: FC
T1 sequence (P18440 whole entry): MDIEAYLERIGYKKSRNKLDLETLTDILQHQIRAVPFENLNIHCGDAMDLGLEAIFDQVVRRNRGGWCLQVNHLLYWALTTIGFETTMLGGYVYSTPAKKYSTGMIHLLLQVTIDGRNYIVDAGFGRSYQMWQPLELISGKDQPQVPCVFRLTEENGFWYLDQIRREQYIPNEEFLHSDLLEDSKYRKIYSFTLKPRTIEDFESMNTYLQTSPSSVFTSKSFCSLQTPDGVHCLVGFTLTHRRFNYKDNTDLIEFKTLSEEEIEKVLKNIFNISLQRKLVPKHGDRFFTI
Procedure, shortened: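 HeLa cultured in RPMI 1640 with 5% FBS and treated with 0.5 μM TSA or DMSO vehicle for 24 hr at 37°C. Cells washed with PBS and sonicated in 20 mM Tris pH 7.4, 1 mM EDTA, 1 mM DTT. Lysates assayed at once for NAT1 activity by HPLC with p-aminobenzoic acid substrate. Mean ± SEM, n = 3.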

HeLa [3] = experiment: Induction of Sp1 recruitment to NATb promoter in human HeLa cells nuclear extracts at 0.5 uM after 24 hrs by EMSA method; assay type: cell-based
Procedure, shortened: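 Nuclear extracts from HeLa treated with 0.5 µM TSA or vehicle. 2 µg extract incubated with 1 × 10⁵ d.p.m. ³²P probe spanning the NATb Sp1 site, 30 min at room temperature, in binding buffer pH 7.9 with poly[d(I-C)]. Competition used 100-fold excess unlabelled wild-type or mutant probe; supershift used 2 µg Sp1 antibody. Run on 5% native PAGE at 4°C; phosphorimaging.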

NATb promoter of NAT1 [4] = experiment: Induction of Sp1 recruitment to NATb promoter in human HeLa cells at 0.5 uM after 24 hrs by luciferase reporter gene assay; assay type: cell-based; conditions: read-out: FC
[5] = molecular target: T1, NAT1 (arylamine N-acetyltransferase 1); experiment: Increase in NAT1 enzyme activity in 100% confluent human HeLa cells at 0.5 uM using p-aminobenzoic acid substrate after 24 hrs by HPLC method relative to untreated control; assay type: ADME, cell-based; conditions: probe p-aminobenzoic acid, read-out: FC
Procedure, shortened: (§1)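 HeLa seeded at 2 × 10⁵, 4 × 10⁵ or 6 × 10⁵ cells/well in 6-well plates (40, 80, 100% confluence at treatment). Treated with 0.5 μM TSA or vehicle for 24 hr. Sonicated lysates in 20 mM Tris pH 7.4, 1 mM EDTA, 1 mM DTT. NAT1 activity measured by HPLC with p-aminobenzoic acid substrate. Mean ± SEM, n = 3; Student's t-test versus vehicle.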

NATb promoter of NAT1 [6] = experiment: Induction of NATb 3657 bp fragment upstream of exon 4 in human HeLa cells at 0.5 uM after 24 hrs by luciferase reporter gene assay; assay type: cell-based; conditions: read-out: FC
Procedure, shortened: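 HeLa seeded at 1.5 × 10⁵ cells/well and left overnight, then transfected (Lipofectamine 2000) with 1 µg of a deletion series of NATb promoter–firefly luciferase constructs (length = bp upstream of exon 4). After 4 hr, 0.5 µM TSA or DMSO for 24 hr; passive lysis buffer; luciferase read-out. Mean ± SEM, n = 3; t-test.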

HeLa [7] = experiment: Effect on NAT1 mRNA stability in human HeLa cells assessed as slope of mRNA decay curve at 0.5 uM after 24 hrs in presence of transcription inhibitor actinomycin D by qPCR method (reference value: -0.78 +/- 0.09/hr)
HeLa [8] = experiment: Increase in NATb promoter activity in human HeLa cells at 0.5 uM after 24 hrs by qPCR method; assay type: ADME, cell-based
Procedure, shortened: (§2)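 After 24 hr with 0.5 μM TSA or vehicle, HeLa NATb-derived NAT1 transcript quantified by qPCR. Cycling: 95°C 10 min, then 40 cycles (NATb) or 30 (β-actin) of 95°C 15 s, 50°C 20 s, 72°C. Single product checked by melt curve and gel. Normalised to β-actin; fold change by ΔΔCT. Mean ± SEM, n = 6; t-test.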

NAT1 mRNA = experiment: Increase in NAT1 mRNA expression in human HeLa cells at 0.5 uM after 24 hrs by qPCR method; assay type: ADME, cell-based; conditions: read-out: FC; procedure, shortened: as §2
[9] = molecular target: T1, NAT1 (arylamine N-acetyltransferase 1); experiment: Increase in NAT1 enzyme activity in 40% confluent human HeLa cells at 0.5 uM using p-aminobenzoic acid substrate after 24 hrs by HPLC method relative to untreated control; assay type: ADME, cell-based; conditions: probe p-aminobenzoic acid, read-out: FC; procedure, shortened: as §1
NATb promoter of NAT1 [10] = experiment: Induction of Sp1 (GC>TA) mutant recruitment to NATb promoter in human HeLa cells at 0.5 uM after 24 hrs by luciferase reporter gene assay; assay type: cell-based; conditions: read-out: FC
HeLa [11] = experiment: Induction of acetylated histone H4 recruitment to NATb promoter in human HeLa cells at 0.5 uM after 6 hrs by ChIP assay
HeLa [12] = experiment: Increase in NATa promoter activity in human HeLa cells at 0.5 uM after 24 hrs by qPCR method; assay type: ADME, cell-based
HeLa [13] = experiment: Induction of Sp1 recruitment to NATb promoter in human HeLa cells at 0.5 uM after 6 hrs by ChIP assay

- fold induction at 24 h, 0.5 µM [2]: 3.2
- fold induction at 24 h, 0.5 µM (NATb promoter of NAT1 [4]): 45
- fold induction at 24 h, 0.5 µM [5]: < 1.5
- fold induction at 24 h, 0.5 µM (NATb promoter of NAT1 [6]): 18
- Activity (HeLa [7]): -0.46 h⁻¹
- fold induction at 24 h, 0.5 µM (NAT1 mRNA): 25
- fold induction at 24 h, 0.5 µM [9]: 4.1
- fold induction at 24 h, 0.5 µM (NATb promoter of NAT1 [10]): < 5
Structure (SMILES): CC(/C=C/C(=O)NO)=C\[C@@H](C)C(=O)c1ccc(N(C)C)cc1 [TRICHOSTATIN]
- Activity (HeLa [1]): Toxic
- Activity (HeLa [3]): Toxic
- Activity (HeLa [8]): Toxic
- Activity (HeLa [11]): Toxic
- Activity (HeLa [12]): Non-toxic
- Activity (HeLa [13]): Toxic
